This is an account of results in ChEMBL document CHEMBL1649157, “Intracellular activity of antibiotics against Staphylococcus aureus in a mouse peritonitis model” (Antimicrob Agents Chemother, 2009).

Active and inactive are the calls of the source.

The subject of data set [1] is Staphylococcus aureus. Briefly: Antibacterial activity against Staphylococcus aureus E19977 infected in NMRI mouse assessed as log reduction in intracellular bacterial cfu in peritoneum at 200 mg/kg, sc administered 2 hrs after infection measured after 4 hrs. The data set is classed as functional, organism-based. Further details: dose 200 mg/kg. The method in brief: (§1)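 Dose–response in i.p.-infected NMRI mice (mucin adjuvant). Single doses of 200, 60, 30, 20 or 10 mg/kg were given 2 h after inoculation, with 4–16 mice per group. Peritoneal wash was sampled 4 h later and split by lysostaphin/centrifugation into total, extra- and intracellular counts, then expressed as Δlog10 CFU/ml against log dose. Vehicle controls were plotted as 0.3 mg/kg. Hill fit (variable slope); static dose interpolated.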

The test system of data set [2] is Staphylococcus aureus. Description: Antibacterial activity against Staphylococcus aureus E19977 infected in NMRI mouse assessed as log reduction in bacterial cfu in peritoneum at 60 mg/kg, sc administered as single dose 2 hrs after infection measured after 4 hrs. The data set is classed as functional, organism-based. Further details: dose 60 mg/kg. The method in brief: (§2)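 NMRI mice were infected i.p. with S. aureus E19977 in 5% mucin. A single dose (60 mg/kg or 10 mg/kg) was given 1, 2 or 3 h after inoculation, four mice per group. Peritoneal wash was sampled after 4 h of treatment and separated into total, extracellular and intracellular counts by lysostaphin/centrifugation. Δlog10 CFU/ml was calculated against vehicle-treated mice infected for the same time (5, 6 or 7 h).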

Data set [3] relates to Staphylococcus aureus. Description: Antibacterial activity against Staphylococcus aureus E19977 infected in NMRI mouse assessed as log reduction in bacterial cfu in peritoneum at 60 mg/kg, sc administered as single dose 3 hrs after infection measured after 4 hrs. The data set is classed as functional, organism-based. Further details: dose 60 mg/kg. The method in brief: as §2

In data set [4] the test system is Staphylococcus aureus. Description: Antibacterial activity against Staphylococcus aureus E19977 infected in NMRI mouse assessed as log reduction in intracellular bacterial cfu in peritoneum at 60 mg/kg, sc administered as single dose 1 hr after infection measured after 4 hrs. Further details: dose 60 mg/kg. The data set is classed as functional, organism-based. The method in brief: as §2

For data set [5], the system named is Staphylococcus aureus. Description: Antibacterial activity against Staphylococcus aureus E19977 infected in NMRI mouse assessed as log reduction in extracellular bacterial cfu in peritoneum at 60 mg/kg, sc administered as single dose 1 hr after infection measured after 4 hrs. The data set is classed as functional, organism-based. Further details: dose 60 mg/kg. The method in brief:
as §2

Data set [6] deals with Staphylococcus aureus. Description: Antibacterial activity against Staphylococcus aureus E19977 infected in NMRI mouse assessed as log reduction in extracellular bacterial cfu in peritoneum at 60 mg/kg, sc administered as single dose 2 hrs after infection measured after 4 hrs. The data set is classed as functional, organism-based. Also noted: dose 60 mg/kg. The method in brief: as §2

Data set [7] relates to Staphylococcus aureus. Briefly: Antibacterial activity against Staphylococcus aureus E19977 infected in NMRI mouse assessed as log reduction in extracellular bacterial cfu in peritoneum at 60 mg/kg, sc administered as single dose 3 hrs after infection measured after 4 hrs. The data set is classed as functional, organism-based. Further details: dose 60 mg/kg. The method in brief:
as §2

The test system of data set [8] is Staphylococcus aureus. Description: Antibacterial activity against Staphylococcus aureus E19977 infected in NMRI mouse assessed as log reduction in bacterial cfu in peritoneum at 10 to 200 mg/kg, sc administered 2 hrs after infection measured after 4 hrs. The data set is classed as functional, organism-based. The method in brief: as §1
The test system of data set [9] is Staphylococcus aureus. Description: Antibacterial activity against Staphylococcus aureus E19977 infected in NMRI mouse assessed as log reduction in intracellular bacterial cfu in peritoneum at 10 to 200 mg/kg, sc administered 2 hrs after infection measured after 4 hrs. The data set is classed as functional, organism-based. The method in brief: as §1
Data set [10] deals with Staphylococcus aureus. Briefly: Antibacterial activity against Staphylococcus aureus E19977 infected in NMRI mouse assessed as log reduction in extracellular bacterial cfu in peritoneum at 10 to 200 mg/kg, sc administered 2 hrs after infection measured after 4 hrs. The data set is classed as functional, organism-based. The method in brief:
as §1

The subject of data set [11] is Staphylococcus aureus. Description: Antibacterial activity against Staphylococcus aureus E19977 infected in NMRI mouse assessed as log reduction in intracellular bacterial cfu in peritoneum at 200 mg/kg, sc administered 2 hrs after infection evry 8 hrs as three-dose regimen measured after 19 hrs. Also noted: dose 200 mg/kg. The data set is classed as functional, organism-based. The method in brief: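 NMRI mice were infected i.p. and given one or three doses (every 8 h), starting 2 h post-inoculation, at 200 mg/kg or 60 mg/kg, four mice per group. Peritoneal washes were sampled over 19 h of treatment. Total, extracellular and intracellular CFU/ml (lysostaphin separation) were compared with the pretreatment level; mean ± range, n = 2. Untreated controls were sampled only at 6 h of infection.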

Data set [12] is described as follows: Half life in human at 1000 mg, po. The class given is ADME, organism-based. Particulars: in vivo.

The term half-life denotes the time needed for the level to fall by half in the phase considered. The low end stands for rapid decline, the high end for slow decline. Consider `Cc1onc(-c2c(Cl)cccc2Cl)c1C(=O)N[C@@H]1C(=O)N2[C@@H]1SC(C)(C)[C@@H]2C(=O)O` [DICLOXACILLIN], for which the result in the data set on Staphylococcus aureus [1], in the data set on Staphylococcus aureus [2], in the data set with Staphylococcus aureus [3], with Staphylococcus aureus [6], with Staphylococcus aureus [7] and in the data set with Staphylococcus aureus [11] was inactive. Moreover, the result in the data set on Staphylococcus aureus [4] and with Staphylococcus aureus [5] was Active. The Activity entry with Staphylococcus aureus [8], in the data set with Staphylococcus aureus [9] and in the data set with Staphylococcus aureus [10] was “Dose-dependent effect” in each case. The half-life in [12] was 1 h.
